D1 mod – allosteric modulators of human D1 dopamine receptor; actives 5.9% (n = 58,000); HEK293 D1, CRE-luciferase, dopamine EC30 potentiation; actives deviate in either direction; B-score at 10 µM; P21728;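 active means luminescence count or its row- and column-corrected plate score outside the 99.7% band of the plate's sample wells, on either side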
Ecoli WT expand – growth inhibitors of E. coli BW25113 wild type; growth inhibition, % at 100 µM; actives 0.15% (n = 98,000); OD600 absorbance;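 active means growth inhibition above about 50% at one test dose, limit read from the data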;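 further: growth measured after 20 h incubation at 37 °C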
DAT uptake mod – changed human dopamine transporter uptake under cocaine IC80; LLC-PK1 hDAT cells, [14C]-dopamine uptake with cocaine IC80; actives deviate in either direction; B-score at 10 µM; actives 1.3% (n = 110,000); AID 449768;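 active means Z score or B-score, a plate-position-corrected score, falls beyond the plate's 99.7% confidence bounds, in either direction; inactive means both scores lie inside the 99.7% bounds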;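 further: scored against the spread of the other compound wells on the same plate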
Target sequence (Q01959 whole entry, looked up): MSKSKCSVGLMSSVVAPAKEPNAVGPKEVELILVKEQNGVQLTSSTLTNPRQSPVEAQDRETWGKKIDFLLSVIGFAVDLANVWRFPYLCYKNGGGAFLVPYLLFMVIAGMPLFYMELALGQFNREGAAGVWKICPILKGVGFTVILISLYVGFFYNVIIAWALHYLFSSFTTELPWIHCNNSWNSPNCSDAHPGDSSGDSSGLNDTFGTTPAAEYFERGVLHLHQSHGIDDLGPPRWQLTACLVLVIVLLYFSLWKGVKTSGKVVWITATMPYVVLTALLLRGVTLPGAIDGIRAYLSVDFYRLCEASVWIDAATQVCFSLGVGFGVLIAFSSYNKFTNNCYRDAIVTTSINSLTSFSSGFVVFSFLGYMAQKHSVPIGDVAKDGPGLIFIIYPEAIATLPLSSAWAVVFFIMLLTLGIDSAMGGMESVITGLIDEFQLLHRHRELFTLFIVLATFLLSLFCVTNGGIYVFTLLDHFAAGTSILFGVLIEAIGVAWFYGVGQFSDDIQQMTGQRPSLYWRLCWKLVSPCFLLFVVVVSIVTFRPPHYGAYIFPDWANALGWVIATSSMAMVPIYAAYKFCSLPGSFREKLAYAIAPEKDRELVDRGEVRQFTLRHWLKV
PostGolgi yeast – growth inhibition of a yeast mutant, post-Golgi transport screen | post-Golgi transport phenotypic cell assay | actives 0.9% (n = 98,000) | inhibition, % at 10 µM;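 further: yeast cells grown in 1536-well plates; yeast grown about 18 h at 30C before absorbance read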
Ecoli tolC – blocks growth of E. coli BW25113 tolC mutant; actives 2.2% (n = 65,000); growth inhibition, % at 10 µM (by protocol); AID 573; OD615;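 active means growth inhibition at or above a cutoff equal to the mean over every tested compound plus 3 SD, cut at about 60% in these data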;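 further: growth measured after 20 h incubation at 37 °C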
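Doses: one dose of 10 µM final / Material: E. coli BW25113 ΔtolC::kan, tolC deletion mutant strain / Buffer or medium: LB with kanamycin 50 µg/mL / Evaluation: percent growth inhibition / Detection: optical density read at 615 nm / Incubation: 37 °C, 20 h exposure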
PostGolgi ctrl – inhibits growth of the yeast control strain; efflux-deficient yeast background strain, growth absorbance A615, 16 h; inhibition, % at 10 µM; actives 5% (n = 98,000)
The depositor's hits bear a star. A selection: hits, their analogues and other compounds. The true share with any hit is near 9.3%. Unless noted, no stated cut-off is given here; in the data, active means inhibition above about 30%; inactive means the rest.

How did COc1ccccc1N1CCN(c2ccc(-c3ccccc3)nn2)CC1 do in these assays?
D1 mod: -5.4*; Ecoli WT expand: 3; DAT uptake mod: -0.22; PostGolgi yeast: 6; Ecoli tolC: 8; PostGolgi ctrl: 4

How did COC(=O)c1cc2c(C)nn(-c3ccccc3)c2s1 do in these assays?
D1 mod: 0.42; Ecoli WT expand: 4; DAT uptake mod: -0.1; PostGolgi yeast: 11; Ecoli tolC: 5; PostGolgi ctrl: 1

What do the screens show for `Cc1cccc2cc(CN(CCN3CCOCC3)C(=O)Nc3ccccc3F)c(=O)[nH]c12`?
D1 mod: 2; Ecoli tolC: -9

What do the screens show for `CC(=O)c1cc(C#N)c(Oc2ccc(Cl)cc2Cl)nc1C`?
DAT uptake mod: 0.61

What do the screens show for `Cc1cc(C)n(-c2nc(NC(C)(C)C)nc(NC(C)(C)C)n2)n1`?
D1 mod: 0.59; Ecoli WT expand: -8; DAT uptake mod: 0.21; PostGolgi yeast: 9; Ecoli tolC: 21; PostGolgi ctrl: 41*

Results for COC(=O)C1=C(C(=O)OC)[C@@H]2Nc3ccccc3[C@@]23C[C@@H](C(=O)OC)N(C(C)=O)C3=N1 ?
DAT uptake mod: -0.068

What do the screens show for `Nc1nc(Nc2ccccc2)nc2ccccc12`?
D1 mod: -5.6*; Ecoli WT expand: 48; DAT uptake mod: 0.13; PostGolgi yeast: -10; Ecoli tolC: 35; PostGolgi ctrl: 3

How did Cc1ccccc1Cn1c(Cc2ccccc2)nc2ccccc21 do in these assays?
Ecoli WT expand: -3; DAT uptake mod: 1.9; PostGolgi yeast: -12; PostGolgi ctrl: 34*

How did COc1ccc(NS(=O)(=O)c2cc(C)ccc2NC(=O)c2cc(C)oc2C)cc1 do in these assays?
D1 mod: 2.5; Ecoli WT expand: 1; DAT uptake mod: 0.0052; PostGolgi yeast: 13; Ecoli tolC: 87*; PostGolgi ctrl: 0

What do the screens show for `O=C(NCCc1csc(-c2ccccc2)n1)c1cccs1`?
D1 mod: -5.1*; Ecoli WT expand: 5; DAT uptake mod: 1.8; PostGolgi yeast: -2; Ecoli tolC: 21; PostGolgi ctrl: 23

How did O=C(Cc1cccs1)NCCn1ccc2ccccc21 do in these assays?
D1 mod: 0.034; Ecoli WT expand: 7; DAT uptake mod: -0.096; PostGolgi yeast: -6; Ecoli tolC: 1; PostGolgi ctrl: 36*

Results for Fc1ccc(N2CCN(C(c3cccs3)c3nnnn3C3CCCC3)CC2)cc1 (configuration not stated) ?
D1 mod: 0.27; Ecoli WT expand: -20; DAT uptake mod: 0.36; PostGolgi yeast: 11; Ecoli tolC: 3; PostGolgi ctrl: 36*

How did COc1ccc(NC(=O)C2CC(=O)OC23CCOC(C)(C)C3)cc1 (configuration not stated) do in these assays?
Ecoli WT expand: 7; DAT uptake mod: -0.42; PostGolgi yeast: 0; PostGolgi ctrl: -4

Results for CC(C)(Oc1ccc(Cl)cc1)C(=O)N1CCN(c2ccccn2)CC1 ?
D1 mod: -0.88; Ecoli WT expand: -1; PostGolgi yeast: 1; Ecoli tolC: 47; PostGolgi ctrl: 50*

Results for Cc1ccc(-c2nc(CS(=O)CC(=O)NC3CCC(C)CC3)c(C)o2)cc1 (configuration not stated) ?
D1 mod: 0.096; Ecoli WT expand: 0; DAT uptake mod: 0.62; PostGolgi yeast: -14; Ecoli tolC: 3; PostGolgi ctrl: 8

How did Cc1ccc(CSCC(=O)N/N=C/c2sccc2C)cc1 do in these assays?
Ecoli WT expand: -7; DAT uptake mod: 3.2*; PostGolgi yeast: -9; PostGolgi ctrl: 5

What do the screens show for `Cc1cc(O)c(/C=N/Nc2ccc(Cl)cc2)c(=O)o1`?
Ecoli WT expand: 95*; DAT uptake mod: -0.52; PostGolgi yeast: 66*; PostGolgi ctrl: 8

Results for Cc1c(Br)c([N+](=O)[O-])nn1C(C)C(=O)Nc1c(C)n(C)n(-c2ccccc2)c1=O (configuration not stated) ?
Ecoli WT expand: 1; DAT uptake mod: -0.087; PostGolgi yeast: -3; PostGolgi ctrl: 2

What do the screens show for `O=C(NCc1ccccn1)C1CC(c2ccc(F)cc2)=NO1` (configuration not stated)?
Ecoli WT expand: 1; DAT uptake mod: -0.061; PostGolgi yeast: -1; PostGolgi ctrl: 3

Results for COc1ccc(CSc2nnc3n(C)c(=O)c4c5c(sc4n23)CCCC5)cc1 ?
Ecoli tolC: 0

Results for CN(C[C@@H](Cc1cccc2ccccc12)N(C[C@H](Cc1ccccc1)N(CCc1ccccc1)N=O)N=O)N=O ?
DAT uptake mod: 0.097

How did Cc1c(C(=O)NN2CCCCC2)nn(-c2ccc(Cl)cc2Cl)c1-c1ccc(I)cc1 do in these assays?
DAT uptake mod: 0.15

What do the screens show for `O=C(NC12CC3CC(CC(C3)C1)C2)C12CC3CC(C1)CC(n1cnc(Cl)n1)(C3)C2`?
Ecoli WT expand: -9; DAT uptake mod: -0.11; PostGolgi yeast: -5; PostGolgi ctrl: 45*

How did CCc1ccc(S(=O)(=O)NCCc2csc(-c3ccccc3)n2)s1 do in these assays?
D1 mod: -0.38; Ecoli WT expand: -16; DAT uptake mod: 0.023; PostGolgi yeast: 16; Ecoli tolC: 93*; PostGolgi ctrl: 42*

Results for Cc1ccc(-n2c(=O)cc(N3CC(C)OC(C)C3)[nH]c2=O)cc1 (configuration not stated) ?
DAT uptake mod: -0.72

How did c1cncc(-c2nc3c4ccccc4nc(N4CCC(N5CCCCC5)CC4)n3n2)c1 do in these assays?
D1 mod: 0.83; Ecoli tolC: 0

What do the screens show for `COc1ccc(N(C2CSC2)S(=O)(=O)c2ccccc2)cc1`?
D1 mod: -0.78; Ecoli WT expand: -7; DAT uptake mod: 0.042; PostGolgi yeast: 9; Ecoli tolC: 64*; PostGolgi ctrl: 0

How did CC(C)(C)n1nnnc1C(c1cccnc1)N1CCN(c2ccccc2F)CC1 (configuration not stated) do in these assays?
DAT uptake mod: 0.79

How did COc1ccc2[nH]cc(CCN=C3SCC(=O)N3C)c2c1 do in these assays?
D1 mod: -0.2; Ecoli WT expand: -2; DAT uptake mod: 0.014; PostGolgi yeast: -1; Ecoli tolC: -2; PostGolgi ctrl: 5

How did CCOC(=O)N1CCC(NC(=O)C(NC(=O)C2CCC(C)CC2)C(C)CC)CC1 (configuration not stated) do in these assays?
Ecoli WT expand: -1; PostGolgi yeast: 9; PostGolgi ctrl: -9

Results for Cc1ccc(C(=O)c2c(NC(=O)c3cccnc3)sc3c2CCCC3)cc1 ?
Ecoli WT expand: -16; DAT uptake mod: 0.37; PostGolgi yeast: -10; PostGolgi ctrl: 33*

Results for NCCCCCc1nnc(SCc2ccc(Cl)c(Cl)c2)o1 ?
Ecoli WT expand: 28; DAT uptake mod: 0.78; PostGolgi yeast: -19; PostGolgi ctrl: 6
